# Article PMC10501872 (Acta Pharmaceutica Sinica. B, 2023)
# Experiments:
# TLR4 [1] = target: T1, TLR4 (Homo sapiens, UniProt O00206); assay: Surface plasmon resonance, hTLR4; assay type: binding; settings: SPR
# Summary of the method: (§1)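 For SPR chip coating, human TLR2 was expressed in insect H5 cells and diluted in PBS to 1 mg/mL. Commercial human TLR4 protein was diluted in PBS to 0.1 mg/mL.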
# Target sequence in this assay (O00206 24-631 limits assumed): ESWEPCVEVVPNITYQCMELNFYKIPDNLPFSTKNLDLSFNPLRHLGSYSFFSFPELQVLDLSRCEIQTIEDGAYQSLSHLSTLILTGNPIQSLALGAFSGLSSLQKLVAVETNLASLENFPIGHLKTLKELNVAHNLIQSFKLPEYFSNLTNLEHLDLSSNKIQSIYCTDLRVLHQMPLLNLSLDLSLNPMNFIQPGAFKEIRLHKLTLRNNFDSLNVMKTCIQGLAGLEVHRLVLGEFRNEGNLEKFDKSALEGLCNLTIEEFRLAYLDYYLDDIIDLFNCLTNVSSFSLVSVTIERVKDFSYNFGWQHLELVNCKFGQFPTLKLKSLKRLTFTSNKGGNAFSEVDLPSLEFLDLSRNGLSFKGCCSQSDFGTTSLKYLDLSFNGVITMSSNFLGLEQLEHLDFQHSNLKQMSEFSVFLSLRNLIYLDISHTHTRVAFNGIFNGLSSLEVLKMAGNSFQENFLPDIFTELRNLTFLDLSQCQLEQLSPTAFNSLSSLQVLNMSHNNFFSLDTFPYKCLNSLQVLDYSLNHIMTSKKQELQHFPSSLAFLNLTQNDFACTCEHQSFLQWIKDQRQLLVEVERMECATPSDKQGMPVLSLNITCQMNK
# C57Bl/6 mice [2] = assay: DSS-induced colitis; assay type: in vivo, mouse; settings: for weight loss: oral administration, Day 8
# Summary of the method: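 Colitis was induced with 3.5% DSS in drinking water for 5 days (not in controls), followed by normal water. From Day 2, test compound (5 or 25 mg/kg), dexamethasone (25 mg/kg) or vehicle was given orally. Body weight was recorded daily and mice were killed on Day 8. Colon was lysed in RIPA with protease/phosphatase inhibitors by sonication at 4 °C and spun at 12,000×g for 30 min. IL-6 and TNF-α were measured by ELISA on BCA-equalised protein.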
# TLR4 [3] = target: T1, TLR4; assay: Cellular thermal shift assay, TLR4; assay type: binding; settings: 20 μmol/L, THP-1 cells
# Target sequence in this assay (O00206 24-839): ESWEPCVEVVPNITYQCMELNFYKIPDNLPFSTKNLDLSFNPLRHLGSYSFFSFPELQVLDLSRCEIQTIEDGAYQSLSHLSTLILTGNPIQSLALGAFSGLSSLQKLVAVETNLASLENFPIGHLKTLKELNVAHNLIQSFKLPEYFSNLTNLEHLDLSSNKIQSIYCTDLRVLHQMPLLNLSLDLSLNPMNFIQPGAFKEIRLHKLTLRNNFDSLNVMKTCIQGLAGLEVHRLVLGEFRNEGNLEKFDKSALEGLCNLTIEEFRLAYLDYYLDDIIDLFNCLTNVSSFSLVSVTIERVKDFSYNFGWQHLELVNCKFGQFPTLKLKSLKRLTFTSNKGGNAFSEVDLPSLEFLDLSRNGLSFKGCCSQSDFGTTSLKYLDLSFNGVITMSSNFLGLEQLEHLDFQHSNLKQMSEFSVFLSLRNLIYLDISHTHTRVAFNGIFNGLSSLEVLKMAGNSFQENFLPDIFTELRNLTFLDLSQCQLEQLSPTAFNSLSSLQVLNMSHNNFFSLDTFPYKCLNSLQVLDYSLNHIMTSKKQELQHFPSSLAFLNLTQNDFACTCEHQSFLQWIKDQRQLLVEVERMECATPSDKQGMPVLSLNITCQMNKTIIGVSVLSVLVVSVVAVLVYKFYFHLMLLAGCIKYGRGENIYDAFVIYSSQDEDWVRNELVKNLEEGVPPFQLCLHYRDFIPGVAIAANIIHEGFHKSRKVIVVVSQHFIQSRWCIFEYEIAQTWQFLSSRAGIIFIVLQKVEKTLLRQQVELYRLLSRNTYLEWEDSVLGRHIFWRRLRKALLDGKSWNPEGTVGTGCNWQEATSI
# TLR2 [4] = target: T2, TLR2 (Homo sapiens, UniProt O60603); assay: Competitive combination assay with Rhodamine-Pam3CSK4; assay type: cell-based; settings: 1 μmol/L, Rhodamine-Pam3CSK4 800 ng/mL, 4 h
# T2 sequence (O60603 21-784): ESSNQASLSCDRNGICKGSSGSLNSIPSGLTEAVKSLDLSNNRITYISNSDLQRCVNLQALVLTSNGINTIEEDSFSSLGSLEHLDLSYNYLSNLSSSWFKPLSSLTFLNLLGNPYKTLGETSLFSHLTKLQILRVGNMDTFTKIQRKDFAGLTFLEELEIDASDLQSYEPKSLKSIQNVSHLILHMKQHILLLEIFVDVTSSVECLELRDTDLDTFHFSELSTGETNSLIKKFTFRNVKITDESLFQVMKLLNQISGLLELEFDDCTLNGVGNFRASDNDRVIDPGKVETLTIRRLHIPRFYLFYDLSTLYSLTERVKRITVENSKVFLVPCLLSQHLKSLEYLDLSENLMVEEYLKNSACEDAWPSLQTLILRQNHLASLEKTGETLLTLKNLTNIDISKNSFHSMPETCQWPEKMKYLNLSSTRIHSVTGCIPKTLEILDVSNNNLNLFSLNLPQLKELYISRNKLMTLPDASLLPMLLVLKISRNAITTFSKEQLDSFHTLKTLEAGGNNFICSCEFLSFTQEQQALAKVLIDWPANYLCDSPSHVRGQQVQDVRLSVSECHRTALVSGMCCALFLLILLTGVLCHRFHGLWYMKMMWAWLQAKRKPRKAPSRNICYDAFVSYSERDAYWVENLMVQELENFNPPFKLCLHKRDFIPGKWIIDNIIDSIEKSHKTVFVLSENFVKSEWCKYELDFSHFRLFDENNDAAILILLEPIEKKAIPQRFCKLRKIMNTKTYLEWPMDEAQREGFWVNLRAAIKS
# Summary of the method: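 HEK-hTLR2 cells (3 × 10^4 per well) were seeded in DMEM with 10% FBS and left overnight. Medium was replaced with DMEM containing 800 ng/mL rhodamine-Pam3CSK4 and 1 μmol/L test compound for 4 h. After three PBS washes, nuclei were stained with DAPI for 5 min, cells were washed again and imaged by confocal microscopy.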
# TLR2 [5] = target: T2, TLR2; assay: Surface plasmon resonance, hTLR2; assay type: binding
# Summary of the method: as §1
# HEK-Blue hTLR2 cells = assay: Cell toxicity assay; assay type: cell-based, human; settings: 24 h, CCK-8
# Summary of the method: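 HEK-hTLR2 cells were seeded at 3 × 10^4 per well in DMEM with 10% FBS and left overnight at 37 °C. Graded concentrations of test compound were added for 24 h at 37 °C. CCK-8 was then added for 1–4 h at 37 °C and absorbance read at 450 nm.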
# [6] = tested on: primary murine peritoneal macrophages; assay: Nitric oxide; assay type: cell-based, mouse; settings: 10 μmol/L; Pam3CSK4 100 ng/mL, IFN-γ 40 ng/mL
# Summary of the method: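 Thioglycolate-elicited peritoneal macrophages from 6–8-week C57BL/6 mice were seeded at 1 × 10^6 per well. Cells were exposed to IFN-γ (40 ng/mL) and Pam3CSK4 (100 ng/mL) with test compound for 48 h. Nitrite was read at 570 nm against a sodium nitrite standard curve.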
# TLR2 [7] = target: T2, TLR2; assay: Cellular thermal shift assay, TLR2; assay type: binding; settings: 20 μmol/L, THP-1 cells, 45 to 53 °C, especially at 51 °C
# [8] = tested on: healthy human peripheral blood mononuclear cells (PBMCs); assay: Cytokines ELISA, Pam3CSK4-treated PBMCs; assay type: cell-based; settings: 5 μmol/L, Pam3CSK4 100 ng/mL, 24 h
# Summary of the method: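 Human PBMCs were seeded at 0.5 × 10^6 per well in RPMI 1640 with 10% FBS. Test compound plus Pam3CSK4 (100 ng/mL) was added for 24 h at 37 °C, 5% CO2. Supernatants were stored at −80 °C, then assayed by sandwich ELISA with recombinant cytokine standards, in triplicate.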
# TLR2 [9] = target: T2, TLR2; assay: QUANTI-blue SEAP assay, Pam3CSK4-stimulated HEK-Blue hTLR2 cells; assay type: cell-based
# Summary of the method: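 HEK-Blue hTLR2 cells (4 × 10^4 per well) were grown 24 h at 37 °C, 5% CO2 in DMEM with 10% FBS, then given fresh medium. Graded test compound and Pam3CSK4 (100 ng/mL) were added for 24 h. Supernatant was mixed 1:1 with QUANTI-Blue, shaken in the dark, and OD620 read at 15–30 min.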
# KM mice = assay: Toxicity studies in vivo; parameters: species or system mouse; settings: 250 mg/kg oral on Day 1, 3 and 5; Day 7
# Summary of the method: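 Male and female KM mice (6–8 weeks) were split into control and treated groups of 10 (half male). Test compound was given orally on Days 1, 3 and 5; controls received the same volume of solvent. Body weight was recorded daily. On Day 7, mice were killed and tissues taken for H&E pathology.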
# Water solubility = assay type: physicochemical
# TLR2/6 = TLR2/6 (Homo sapiens, UniProt O60603); assay: SEAP signaling induced by Pam2CSK4 in HEK-Blue hTLR2 cells; assay type: cell-based; settings: Pam2CSK4 100 ng/mL, 24 h
# TLR2/6, sequence (O60603 21-784): as above
# [10] = Pharmacokinetics in rat plasma; assay type: in vivo; settings: for AUC: rat plasma; for AUC / half-life: n = 5; for half-life: t1/2, rat plasma
# C57Bl/6 mice [11] = assay: Carrageenan-induced paw edema model; assay type: in vivo, mouse; settings: at 4 h; for paw swelling (measured by volume): ip prior to carrageenan
# Summary of the method: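 Male C57Bl/6 mice (6–8 weeks) were randomised into four groups of six. Saline, indomethacin (10 mg/kg ip) or test compound (5 mg/kg ip) was given 1 h before 50 μL 1% carrageenan was injected into the right hind plantar paw. Paw volume was read by plethysmometer at baseline and at 1, 4, 8 and 24 h. At 4 h, paws were weighed and homogenised in 0.5% HTAB phosphate buffer (pH 6.0); supernatant triplicates were assayed with 3,3′-dimethoxybenzidine/1% H2O2 for MPO.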
# mouse primary BMDCs = assay: BMDCs activation assay; assay type: cell-based; settings: 10 μmol/L
# Summary of the method: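 BMDCs were generated from femur and tibia marrow of C57BL/6 mice and collected on day 7. They were seeded at 5 × 10^5 per well in RPMI 1640 with 10% FBS and left overnight. Cells then received Pam3CSK4 (300 ng/mL) or LPS (100 ng/mL) plus test compound for 24 h. Harvested cells were stained 30 min for CD86, CD80 and CD11c and read by flow cytometry.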
# [12] = tested on: mouse primary peritoneal macrophage; assay: Peritoneal macrophage phenotype assay; assay type: cell-based; settings: 10 μmol/L
# Summary of the method: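 Peritoneal macrophages were plated at 1 × 10^6 per well in RPMI 1640 with 10% FBS and left overnight. Cells were treated for 24 h with medium, Pam3CSK4 (100 ng/mL) + IFN-γ (40 ng/mL), or LPS (100 ng/mL) + IFN-γ (40 ng/mL), each with test compound. Cells were trypsinised, stained 30 min for CD86 and CD11b, and analysed by flow cytometry.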
# TLR4 [13] = assay: Cytokines ELISA, LPS-treated peritoneal macrophages and THP-1 cells; assay type: cell-based, human and murine; settings: LPS 100 ng/mL, 24 h
# Summary of the method: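 Thioglycolate-elicited peritoneal macrophages from C57BL/6 mice were seeded at 0.5 × 10^6 per well in RPMI 1640 with 10% FBS. THP-1 cells (2.5 × 10^5 cells/mL) were differentiated with 100 nmol/L PMA for 24 h, washed and rested 24 h in fresh medium. Both cell types received LPS (100 ng/mL) plus graded test compound for 24 h at 37 °C. Supernatants were frozen at −80 °C and cytokines quantified by sandwich ELISA against recombinant standards, in triplicate.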
# C57Bl/6 mice [14] = assay: Cecum ligation and puncture sepsis model; assay type: in vivo, mouse; settings: oral 5 and 25 mg/kg 1 h before CLP; serum and lung tissue, 8 h
# Summary of the method: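 Male C57Bl/6 mice aged 6–8 weeks were used for polymicrobial sepsis by CLP. Test compound was given orally 1 h before surgery; sham-operated mice received the same volume of saline. Serum and lung tissue were taken 8 h after surgery for ELISA.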
smiles,measurement,setting,value
"CCOC(=O)C1=CCCC[C@H]1S(=O)(=O)Nc1ccc(F)cc1Cl [TAK-242, reference compound]",binding signal to recombinant hTLR4 protein,TLR4 [1],exhibited the ability to bind
"C[C@@H]1C[C@H]2[C@@H]3CCC4=CC(=O)C=C[C@]4(C)[C@@]3(F)[C@@H](O)C[C@]2(C)[C@@]1(O)C(=O)CO [dexamethasone, reference compound]",weight loss,C57Bl/6 mice [2],reduced weight loss
COc1ccc2c(=O)oc3c(OC)cc(CC(O)CN(C)C)c4c(=O)oc1c2c34 (stereo not drawn) [SMU-Y6],thermal stabilization of TLR4,TLR4 [3],failed to induce the thermal stabilization
same,fluorescence intensity of Rhodamine-Pam3CSK4,TLR2 [4],reduced the fluorescence intensity
same,Kd,TLR2 [5],0.18 µM
same,time to complete dissociation from TLR2 protein,TLR2 [5]; SPR,500 s
same,cytotoxicity compared with Taspine,HEK-Blue hTLR2 cells,reduced toxicity
same,production of NO induced by Pam3CSK4,[6],significantly reduced
same,thermal stabilization of TLR2 protein,TLR2 [7],higher thermal stabilization
same,release of IL-1β,[8],completely inhibited
same,release of TNF-α,[8],completely inhibited
same,IC50,TLR2 [9],0.11 ± 0.04 µM
same,improvement of activity compared with Taspine,TLR2 [9]; vs Taspine,10 fold
same,immediate toxicity,KM mice,did not seem to exhibit immediate toxicity
same,"pathological analysis of heart, liver, spleen, lung and kidney",KM mice,no obvious organic damage
same,weight loss,C57Bl/6 mice [2],reduced weight loss
same,IL-6 in local colonic tissue,"C57Bl/6 mice [2]; oral, 5 and 25 mg/kg",reduced the production
same,TNF-α in local colonic tissue,"C57Bl/6 mice [2]; oral, 5 and 25 mg/kg",reduced the production
same,water solubility relative to Taspine,Water solubility; vs Taspine,20 times
same,binding signal to recombinant hTLR4 protein,TLR4 [1],did not detect a binding signal
same,SEAP signaling induced by Pam2CSK4,TLR2/6,suppressed the SEAP signaling
same,Cmax,[10]; ip,0.208 ± 0.0311 µg/mL
same,Tmax,[10]; ip,0.25 ± 0.01 h
same,AUC,"[10]; ip, AUC0‒t, intraperitoneal injection",1.79 ± 0.41 µg·h/mL
same,AUC,"[10]; ip, AUC0‒∞, intraperitoneal injection",2.16 ± 0.6 µg·h/mL
same,half-life,"[10]; ip, intraperitoneal injection",9.16 ± 1.11 h
same,Cmax,[10]; po,0.0523 ± 0.00583 µg/mL
same,Tmax,[10]; po,3 ± 1 h
same,AUC,"[10]; po, AUC0‒t, oral administration",0.619 ± 0.0842 µg·h/mL
same,AUC,"[10]; po, AUC0‒∞, oral administration",0.844 ± 0.184 µg·h/mL
same,half-life,"[10]; po, oral administration",11.5 ± 2.7 h
same,activity of local myeloperoxidase (MPO) in paw tissue,C57Bl/6 mice [11],reversed
same,paw swelling (measured by volume),C57Bl/6 mice [11],significantly reduced
same,LPS-induced activation of BMDCs,mouse primary BMDCs,failed to reverse
same,percentage of CD80+ CD86+ cells,"mouse primary BMDCs; Pam3CSK4, 16.6% without compound",8.1%
same,polarization induced by LPS and IFN-γ,[12],no effect
same,"inhibitory activity with regards to TLR4 (TNF-α, IL-6)",TLR4 [13],little or even no inhibitory activity
same,production of IL-6 in sepsis,C57Bl/6 mice [14],significantly reduced the production
same,production of TNF-α in sepsis,C57Bl/6 mice [14],significantly reduced the production
"COc1ccc2c(c1)c(CC(=O)O)c(C)n2C(=O)c1ccc(Cl)cc1 [indomethacin, reference compound]",activity of local myeloperoxidase (MPO) in paw tissue,C57Bl/6 mice [11],reversed
same,paw swelling (measured by volume),C57Bl/6 mice [11],significantly reduced
"COc1ccc2c(=O)oc3c(OC)cc(CCN(C)C)c4c(=O)oc1c2c34 [Taspine, reference compound]",water solubility,Water solubility,poor water solubility
